Measured values reported in ChEMBL document CHEMBL1127845, “Synthesis and antitumor activity of novel 6-alkyl-6-demethylmitomycins” (J Med Chem, 1994).

Key:
[1] = test system: CCRF S-180; assay: Optimal dose against sarcoma 180 tumor in ddY mice; type: functional, Mus musculus
Procedure, shortened: (§1)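 Sarcoma 180 cells implanted subcutaneously in the axillary region of ddY mice on day 0. Compounds given intravenously on day 1. Tumor volume determined by a previously described method and expressed as treated/control. ED50 is the dose giving 50% inhibition of tumor growth, taken from the dose–response curve. Optimal dose also recorded.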

[2] = test system: HeLa; assay: In vitro anticellular activity against HeLa S3 cells; type: functional, cell-based; settings: Homo sapiens
Procedure, shortened: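 HeLa S3 cells seeded in 96-well plates on day 0, then exposed to compound for 1 h on day 1. Anticellular activity determined by a previously described method.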

[3] = test system: CCRF S-180; assay: Treated versus control value of tumor volume was measured in ddY mice; type: functional, Mus musculus; procedure, shortened: as §1
[4] = test system: CCRF S-180; assay: Effective dose that gave 50 percent inhibition of sarcoma 180 tumor growth in ddY mice; type: functional; settings: Mus musculus; procedure, shortened: as §1

Row | SMILES | OD [1] [mg/kg] | IC50 [2] [nM] | T/C [3] | ED50 [4] [mg/kg]
1 | CCCCCCCCCCCC1=C(OC)C(=O)C2=C(C1=O)N1C[C@@H]3N[C@@H]3[C@]1(OC)[C@@H]2COC(N)=O [6-DEMETHYL-6-N-UNDECYLMITOMYCIN A] | 20 | 640 | 0.8 | –
2 | CCCCCC1=C(OC)C(=O)C2=C(C1=O)N1C[C@H]3[C@H](N3C)[C@]1(O)[C@H]2COC(N)=O (stereo partly specified) | 20 | 3100 | 0.79 | –
3 | C=CCC1=C(N)C(=O)C2=C(C1=O)N1C[C@@H]3N[C@@H]3[C@]1(OC)[C@@H]2COC(N)=O | – | 10000 | – | –
4 | COC1=C(C)C(=O)C2=C(C1=O)[C@@H](COC(N)=O)[C@@]1(OC)[C@H]3N[C@H]3CN21 [MITOMYCIN A] | 1.8 | – | 0.2 | 1.3
5 | CCCCCCCCCCCCCCCCCCCC1=C(N)C(=O)C2=C(C1=O)N1C[C@@H]3N[C@@H]3[C@]1(OC)[C@@H]2COC(N)=O | – | 9000 | – | –
6 | CCC1=C(N)C(=O)C2=C(C1=O)N1C[C@H]3[C@H](N3C)[C@]1(OC)[C@@H]2COC(N)=O (stereo partly specified) | 46 | – | 1.02 | –
7 | CCC1=C(N)C(=O)C2=C(C1=O)N1C[C@@H]3N[C@@H]3[C@]1(OC)[C@@H]2COC(N)=O.ClC(Cl)Cl | 46 | > 10000 | 0.42 | 38
8 | CO[C@@]12[C@H](COC(N)=O)C3=C(C(=O)C(Cc4ccccc4)=C(N)C3=O)N1C[C@@H]1N[C@@H]12 | – | > 10000 | – | –
9 | CO[C@@]12[C@H](COC(N)=O)C3=C(C(=O)C(CC(C)C)=C(N)C3=O)N1C[C@@H]1N[C@@H]12 | 46 | > 10000 | 0.78 | –
10 | CCC1=C(OC)C(=O)C2=C(C1=O)N1C[C@@H]3N[C@@H]3[C@]1(OC)[C@@H]2COC(N)=O [6-DEMETHYL-6-ETHYLMITOMYCIN A] | 7.4 | 17 | 0.1 | 2.8
11 | COC1=C(CC(C)C)C(=O)C2=C(C1=O)[C@@H](COC(N)=O)[C@@]1(OC)[C@H]3N[C@H]3CN21 | – | 200 | – | –
12 | COC1=C(CC(C)C)C(=O)C2=C(C1=O)[C@H](COC(N)=O)[C@@]1(O)[C@@H]3[C@H](CN21)N3C (stereo partly specified) [6-DEMETHYL-6-(2-METHYLPROPYL)MITOMYCIN B] | 20 | 6100 | 0.71 | –
13 | CO[C@@]12[C@H](COC(N)=O)C3=C(C(=O)C(C)=C(N)C3=O)N1C[C@@H]1N[C@@H]12 [MITOMYCIN] | 6 | 590 | 0.26 | 1.7
14 | CCCCCCCCCCCCCCCCCCCC1=C(OC)C(=O)C2=C(C1=O)N1C[C@@H]3N[C@@H]3[C@]1(OC)[C@@H]2COC(N)=O [6-DEMETHYL-6-N-NONADECYLMITOMYCIN A] | 46 | 7300 | 0.69 | –
15 | COC1=C(Cc2ccccc2)C(=O)C2=C(C1=O)[C@H](COC(N)=O)[C@@]1(O)[C@@H]3[C@H](CN21)N3C (stereo partly specified) [6-BENZYL-6-DEMETHYLMITOMYCIN B] | 46 | 520 | 0.41 | 37
16 | CCCCCC1=C(N)C(=O)C2=C(C1=O)N1C[C@@H]3N[C@@H]3[C@]1(OC)[C@@H]2COC(N)=O | – | > 10000 | – | –
17 | COC1=C(Cc2ccccc2)C(=O)C2=C(C1=O)[C@@H](COC(N)=O)[C@@]1(OC)[C@H]3N[C@H]3CN21 | 30 | 63 | 0.43 | 23
18 | CCC1=C(OC)C(=O)C2=C(C1=O)N1C[C@H]3[C@H](N3C)[C@]1(O)[C@H]2COC(N)=O (stereo partly specified) | 30 | 300 | 0.39 | 14
19 | CCCCCC1=C(OC)C(=O)C2=C(C1=O)N1C[C@@H]3N[C@@H]3[C@]1(OC)[C@@H]2COC(N)=O [6-DEMETHYL-6-N-PENTYLMITOMYCIN A] | 30 | 87 | 0.37 | 19
20 | CCCCCCCCCCCC1=C(N)C(=O)C2=C(C1=O)N1C[C@@H]3N[C@@H]3[C@]1(OC)[C@@H]2COC(N)=O | – | > 10000 | – | –
21 | CCC1=C(N)C(=O)C2=C(C1=O)N1C[C@H]3[C@H](N3C)[C@]1(O)[C@H]2COC(N)=O (stereo partly specified) | 20 | > 10000 | 0.8 | –
22 | CO[C@@]12[C@H](COC(N)=O)C3=C(C(=O)C(CC[N+](=O)[O-])=C(N)C3=O)N1C[C@@H]1N[C@@H]12 | 15 | 1500 | 0.44 | 8
